According to ChEMBL document CHEMBL1142894, “Preparation of 5-aryl-3-alkylthio-l,2,4-triazoles and corresponding sulfones with antiinflammatory-analgesic activity” (Bioorg Med Chem, 2007):
Activity calls are given as the source filed them. The rule behind the calls is not given here.

Tests used:
Mus musculus [1] = assay: Analgesic activity against p-benzoquinone-induced abdominal constriction in Swiss albino mouse assessed as number of writhings at 50 mg/kg, po; type: functional, Abdomen
Procedure, shortened: (§1)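 Test samples given orally in 0.5% CMC; vehicle to controls. 60 min later, 2.5% (v/v) p-benzoquinone in distilled water, 0.1 ml/10 g, given i.p. Mice housed singly; writhes counted for 15 min starting 5 min after injection. Activity is % change from vehicle controls. n = 6; mean ± SEM.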

Mus musculus [2] = assay: Antiinflammatory activity against carrageenan-induced paw edema in Swiss albino mouse assessed as swelling thickness at 50 mg/kg, po after 360 mins; type: functional
Procedure, shortened: (§2)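 Oral dosing in 0.5% CMC; vehicle to controls. Then carrageenan (0.5 mg/25 ll, freshly suspended in 154 mM saline) injected into the right hind paw subplantar tissue; saline into the left paw. Right-left footpad thickness difference measured by dial gauge calliper every 90 min over 6 h. Inhibition % is relative to vehicle control. n = 6; mean ± SEM.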

Mus musculus [3] = assay: Inhibition of carrageenan-induced paw edema in Swiss albino mouse at 50 mg/kg, po after 360 mins relative to control; type: functional; details: 6 h
Procedure, shortened: (§3)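 Mice, n = 6 per group. Test agent given orally as a suspension in 0.5% sodium CMC in distilled water; controls received vehicle only. Afterwards, 0.5 mg/25 ll carrageenan in saline (154 mM NaCl) injected subplantar into the right hind paw, saline into the left. Right-minus-left footpad thickness measured by dial gauge caliper every 90 min for 6 h. Inhibition is relative to vehicle-control group means.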

Mus musculus [4] = assay: Inhibition of carrageenan-induced paw edema in Swiss albino mouse at 25 mg/kg, po after 360 mins relative to control; type: functional; details: 6 h; procedure, shortened: as §2
Mus musculus [5] = assay: Inhibition of carrageenan-induced paw edema in Swiss albino mouse at 100 mg/kg, po after 90 mins relative to control; type: functional; details: 1.5 h; procedure, shortened: as §2
Mus musculus [6] = assay: Analgesic activity against p-benzoquinone-induced abdominal constriction in Swiss albino mouse assessed as number of writhings at 100 mg/kg, po; type: functional, Abdomen; procedure, shortened: as §1
Mus musculus [7] = assay: Antiinflammatory activity against carrageenan-induced paw edema in Swiss albino mouse assessed as swelling thickness at 100 mg/kg, po after 90 mins; type: functional; procedure, shortened: as §2
Mus musculus [8] = assay: Gastric-ulcerogenic effect in Swiss albino mouse assessed as lesions at 100 mg/kg, po; type: functional, organism-based; parameters: dose 100 mg/kg
Procedure, shortened: (§4)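 Mice killed under deep ether anesthesia 3 h after the writhing test; the oral dose in 0.5% CMC was the one used in that test. Stomachs removed, opened along the great curvature and examined under a dissecting microscope for lesions or bleeding. Reported as ratio of ulceration; n = 6.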

Mus musculus [9] = assay: Gastric-ulcerogenic effect in Swiss albino mouse assessed as lesions at 25 mg/kg, po; type: functional, organism-based; parameters: dose 25 mg/kg; procedure, shortened: as §4
Mus musculus [10] = assay: Antiinflammatory activity against carrageenan-induced paw edema in Swiss albino mouse assessed as swelling thickness at 25 mg/kg, po after 180 mins; type: functional; procedure, shortened: as §2
Mus musculus [11] = assay: Inhibition of carrageenan-induced paw edema in Swiss albino mouse at 100 mg/kg, po after 180 mins relative to control; type: functional; details: 3 h; procedure, shortened: as §2
Mus musculus [12] = assay: Antiinflammatory activity against carrageenan-induced paw edema in Swiss albino mouse assessed as swelling thickness at 25 mg/kg, po after 90 mins; type: functional; procedure, shortened: as §2
Mus musculus [13] = assay: Inhibition of p-benzoquinone-induced writhing in Swiss albino mouse at 25 mg/kg, po relative to control; type: functional
Procedure, shortened: (§5)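 Mice, n = 6 per group, dosed orally with a suspension in 0.5% sodium CMC. 60 min later, 0.1 ml/10 g of 2.5% […] p-benzoquinone in distilled water given ip. Abdominal writhes counted per animal for 15 min, starting 5 min after injection. Expressed as % change in mean writhing count versus vehicle controls.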

Mus musculus [14] = assay: Inhibition of carrageenan-induced paw edema in Swiss albino mouse at 100 mg/kg, po after 360 mins relative to control; type: functional; details: 6 h; procedure, shortened: as §2
Mus musculus [15] = assay: Antiinflammatory activity against carrageenan-induced paw edema in Swiss albino mouse assessed as swelling thickness at 100 mg/kg, po after 180 mins; type: functional; procedure, shortened: as §2
Mus musculus [16] = assay: Antiinflammatory activity against carrageenan-induced paw edema in Swiss albino mouse assessed as swelling thickness at 100 mg/kg, po after 270 mins; type: functional; procedure, shortened: as §2
Mus musculus [17] = assay: Gastric-ulcerogenic effect in Swiss albino mouse assessed as lesions at 50 mg/kg, po; type: functional, organism-based; parameters: dose 50 mg/kg; procedure, shortened: as §4
Mus musculus [18] = assay: Antiinflammatory activity against carrageenan-induced paw edema in Swiss albino mouse assessed as swelling thickness at 25 mg/kg, po after 360 mins; type: functional; procedure, shortened: as §2
Mus musculus [19] = assay: Inhibition of carrageenan-induced paw edema in Swiss albino mouse at 50 mg/kg, po after 270 mins relative to control; type: functional; details: 4.5 h; procedure, shortened: as §3
Mus musculus [20] = assay: Inhibition of carrageenan-induced paw edema in Swiss albino mouse at 25 mg/kg, po after 90 mins relative to control; type: functional; details: 1.5 h; procedure, shortened: as §2
Mus musculus [21] = assay: Analgesic activity against p-benzoquinone-induced abdominal constriction in Swiss albino mouse assessed as number of writhings at 25 mg/kg, po; type: functional, Abdomen; procedure, shortened: as §1
Mus musculus [22] = assay: Antiinflammatory activity against carrageenan-induced paw edema in Swiss albino mouse assessed as swelling thickness at 50 mg/kg, po after 90 mins; type: functional; procedure, shortened: as §2
Mus musculus [23] = assay: Antiinflammatory activity against carrageenan-induced paw edema in Swiss albino mouse assessed as swelling thickness at 200 mg/kg, po after 180 mins; type: functional; procedure, shortened: as §2
Mus musculus [24] = assay: Antiinflammatory activity against carrageenan-induced paw edema in Swiss albino mouse assessed as swelling thickness at 50 mg/kg, po after 270 mins; type: functional; procedure, shortened: as §2
Mus musculus [25] = assay: Antiinflammatory activity against carrageenan-induced paw edema in Swiss albino mouse assessed as swelling thickness at 200 mg/kg, po after 360 mins; type: functional; procedure, shortened: as §2
Mus musculus [26] = assay: Inhibition of carrageenan-induced paw edema in Swiss albino mouse at 50 mg/kg, po after 90 mins relative to control; type: functional; details: 1.5 h; procedure, shortened: as §3
Mus musculus [27] = assay: Antiinflammatory activity against carrageenan-induced paw edema in Swiss albino mouse assessed as swelling thickness at 25 mg/kg, po after 270 mins; type: functional; procedure, shortened: as §2
Mus musculus [28] = assay: Inhibition of p-benzoquinone-induced writhing in Swiss albino mouse at 200 mg/kg, po relative to control; type: functional; procedure, shortened: as §5
Mus musculus [29] = assay: Gastric-ulcerogenic effect in Swiss albino mouse assessed as lesions at 200 mg/kg, po; type: functional, organism-based; parameters: dose 200 mg/kg; procedure, shortened: as §4
Mus musculus [30] = assay: Inhibition of carrageenan-induced paw edema in Swiss albino mouse at 50 mg/kg, po after 180 mins relative to control; type: functional; details: 3 h; procedure, shortened: as §2
Mus musculus [31] = assay: Inhibition of carrageenan-induced paw edema in Swiss albino mouse at 25 mg/kg, po after 270 mins relative to control; type: functional; details: 4.5 h; procedure, shortened: as §2
Mus musculus [32] = assay: Antiinflammatory activity against carrageenan-induced paw edema in Swiss albino mouse assessed as swelling thickness at 200 mg/kg, po after 270 mins; type: functional; procedure, shortened: as §2
Mus musculus [33] = assay: Inhibition of p-benzoquinone-induced writhing in Swiss albino mouse at 50 mg/kg, po relative to control; type: functional; procedure, shortened: as §5
Mus musculus [34] = assay: Inhibition of carrageenan-induced paw edema in Swiss albino mouse at 25 mg/kg, po after 180 mins relative to control; type: functional; details: 3 h; procedure, shortened: as §2
Mus musculus [35] = assay: Antiinflammatory activity against carrageenan-induced paw edema in Swiss albino mouse assessed as swelling thickness at 100 mg/kg, po after 360 mins; type: functional; procedure, shortened: as §2
Mus musculus [36] = assay: Analgesic activity against p-benzoquinone-induced abdominal constriction in Swiss albino mouse assessed as number of writhings at 200 mg/kg, po; type: functional, Abdomen; procedure, shortened: as §1
Mus musculus [37] = assay: Antiinflammatory activity against carrageenan-induced paw edema in Swiss albino mouse assessed as swelling thickness at 200 mg/kg, po after 90 mins; type: functional; procedure, shortened: as §2
Mus musculus [38] = assay: Inhibition of carrageenan-induced paw edema in Swiss albino mouse at 100 mg/kg, po after 270 mins relative to control; type: functional; details: 4.5 h; procedure, shortened: as §2
Mus musculus [39] = assay: Inhibition of p-benzoquinone-induced writhing in Swiss albino mouse at 100 mg/kg, po relative to control; type: functional; procedure, shortened: as §5
Mus musculus [40] = assay: Antiinflammatory activity against carrageenan-induced paw edema in Swiss albino mouse assessed as swelling thickness at 50 mg/kg, po after 180 mins; type: functional; procedure, shortened: as §2

`CSc1nnc(-c2ccc(Cl)cc2)[nH]1` was tested, and the Activity (Mus musculus [1]) was 34.1, the Activity (Mus musculus [2]) was 47.1 10^-2mm and the inhibition in vivo at 50 mg/kg (Mus musculus [3]) was 34.6%. It also gave an inhibition in vivo at 25 mg/kg (Mus musculus [4]) of 18.2%, an inhibition in vivo at 100 mg/kg (Mus musculus [5]) of 24.1% and an Activity (Mus musculus [6]) of 34.1. For the same compound, the Activity (Mus musculus [7]) was 34 10^-2mm, the Activity (Mus musculus [8]) was “Active” and the Activity (Mus musculus [9]) was “Active”. The Activity (Mus musculus [10]) was 48.9 10^-2mm, the inhibition in vivo at 100 mg/kg (Mus musculus [11]) was 25.6% and the Activity (Mus musculus [12]) was 43.5 10^-2mm. The inhibition in vivo at 25 mg/kg (Mus musculus [13]) was 13%, the inhibition in vivo at 100 mg/kg (Mus musculus [14]) was 30.2% and the Activity (Mus musculus [15]) was 38.3 10^-2mm. The Activity (Mus musculus [16]) was 43 10^-2mm, the Activity (Mus musculus [17]) was “Active” and the Activity (Mus musculus [18]) was 58.9 10^-2mm. It also gave an inhibition in vivo at 50 mg/kg (Mus musculus [19]) of 34.9%, an inhibition in vivo at 25 mg/kg (Mus musculus [20]) of 18.2% and an Activity (Mus musculus [21]) of 44.7. For the same compound, the Activity (Mus musculus [22]) was 37.4 10^-2mm, the Activity (Mus musculus [23]) was 61.2 10^-2mm and the Activity (Mus musculus [24]) was 42.2 10^-2mm. For the same compound, the Activity (Mus musculus [25]) was 76.8 10^-2mm, the inhibition in vivo at 50 mg/kg (Mus musculus [26]) was 29.7% and the Activity (Mus musculus [27]) was 51.5 10^-2mm. For the same compound, the inhibition in vivo at 200 mg/kg (Mus musculus [28]) was 15.8%, the Activity (Mus musculus [29]) was “Active” and the inhibition in vivo at 50 mg/kg (Mus musculus [30]) was 30.6%. For the same compound, the inhibition in vivo at 25 mg/kg (Mus musculus [31]) was 20.5%, the Activity (Mus musculus [32]) was 65.9 10^-2mm and the inhibition in vivo at 50 mg/kg (Mus musculus [33]) was 33.7%. For the same compound, the inhibition in vivo at 25 mg/kg (Mus musculus [34]) was 17.7%, the Activity (Mus musculus [35]) was 48 10^-2mm and the Activity (Mus musculus [36]) was 43.3. For the same compound, the Activity (Mus musculus [37]) was 54.7 10^-2mm, the inhibition in vivo at 100 mg/kg (Mus musculus [38]) was 26.9% and the inhibition in vivo at 100 mg/kg (Mus musculus [39]) was 27.9%. For the same compound, the Activity (Mus musculus [40]) was 41.2 10^-2mm.
